Results on five molecules are retold here after ChEMBL document CHEMBL5608236, “A Photoactivatable Version of Ivabradine Enables Light-Induced Block of HCN Current In Vivo” (J Med Chem, 2024).

Activity calls are given as the source filed them. The calls are words filed in the database; no cut-off is given here.

Data set [1] concerns Neuron. Nature of the data set: Inhibition of HCN in mouse brain neuron assessed as reduction of hyperpolarization-activated current (Ih) at 30 uM at holding potential of -70 to -120 mV with UV light irradiation at 365 nm by whole cell patch clamp electrophysiology. Type of data set: tissue-based. The method in brief:
(§1)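 Dendritic whole-cell recordings on L5 neurons of medial prefrontal cortex in acute slices from male mice (2-3 months), aCSF at 32-34 °C with D-APV, DNQX, CGP and gabazine. Ih evoked by steps to -120 mV (1.8 s) then +5 mV (0.15 s) from -70 mV holding. Compound bath-perfused at 30 or 100 μM with 365 nm illumination of the slice (23.5 mW); steady-state current compared before and at full effect; paired t-test.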

The nature of data set [2]: In vivo inhibition of HCN4 in Zebrafish larvae assessed as reduction in heart rate at 1 mM administered at 48 hpf along with 0.5 mW/mm2 of UV light irradiation exposure at 365 nm measured upto 60 mins (reference value: 84 +/- 1 %). Format: functional, Danio rerio.
A short description of data set [3]: Fluorescence property of compound in HEPES buffer at pH 7.4 assessed as quantum yield at 1.5 mM under irradiation with 440 nm light by UV-Visible spectra analysis. Type of data set: physicochemical. As to conditions: pH 7.4, 1500 µM.
A short description of data set [4]: Drug accumulation in human HEK-293T cells transfected with RFP-fused human HCN1 assessed as increase in fluorescent signal at 30 uM incubated for 15 mins by fluorescent microscopic analysis. Type of data set: ADME, cell-based. As to conditions: 0.25 h. The gist of the method:
(§2)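 HEK293T cells incubated with 30 μM compound in buffer for 15 min, or perfused for 5 min. Intracellular autofluorescence (excitation 405 nm, emission 518 nm) imaged by fluorescence microscopy, with images taken during 10 min of washout.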

Data set [5] is described as follows: Fluorescence property of compound in HEPES buffer at pH 7.4 assessed as quantum yield at 1.5 mM under irradiation with 365 nm light by UV-Visible spectra analysis. Format: physicochemical. As to conditions: pH 7.4, 1500 µM.
The nature of data set [6]: In vivo inhibition of HCN4 in Zebrafish larvae assessed as reduction in heart rate at 1 mM administered at 48 hpf along with 2 mW/mm2 of blue light irradiation exposure at 436 nm measured upto 60 mins (reference value: 80 +/- 1 %). Format: functional, Danio rerio.
Data set [7] is described as follows: Solubility of compound in HEPES buffer at pH 7.4 by UV-Visible spectra analysis. Type of data set: physicochemical.
The nature of data set [8]: Fluorescence property of compound in HEPES buffer at pH 7.4 assessed as quantum yield at 1.5 mM under irradiation with 395 nm light by UV-Visible spectra analysis. Format: physicochemical. As to conditions: pH 7.4, 1500 µM.
The nature of data set [9]: Drug accumulation in human HEK-293T cells transfected with RFP-fused human HCN1 assessed as increase in fluorescent signal at 30 uM measured for 25 mins by fluorescent microscopic analysis. Type of data set: ADME, cell-based. The gist of the method:
as §2

A further data set concerns HEK-293T. Nature of the data set: Cytotoxicity against human HEK-293T cells assessed as reduction in cell viability at 100 uM incubated upto 48 hrs by live/dead TM red staining based fluorescent microscopic analysis. Type of data set: toxicity. The method in brief:
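HEK293T cells in DMEM high-glucose with 10% FBS and 1% PenStrep, treated at 80-90% confluency with 100 μM compound added to growth medium; untreated and 0.5% DMSO controls, heat-killed (60 °C, 20 min) positive control. After 8, 16, 24 or 48 h, cells detached, stained with LIVE-DEAD NearIF in PBS, imaged at 640 nm excitation; dead cells counted in three random quadrants per triplicate.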

Data set [10] relates to Neuron. Nature of the data set: Inhibition of HCN in mouse brain neuron assessed as reduction of hyperpolarization-activated current (Ih) at 100 uM at holding potential of -70 to -120 mV with UV light irradiation at 365 nm by whole cell patch clamp electrophysiology. Format: tissue-based. The method in brief: as §1
Data set [11] concerns the target T1, Potassium/sodium hyperpolarization-activated cyclic nucleotide-gated channel 1 (Homo sapiens) (UniProt O60741).
T1 sequence (whole entry): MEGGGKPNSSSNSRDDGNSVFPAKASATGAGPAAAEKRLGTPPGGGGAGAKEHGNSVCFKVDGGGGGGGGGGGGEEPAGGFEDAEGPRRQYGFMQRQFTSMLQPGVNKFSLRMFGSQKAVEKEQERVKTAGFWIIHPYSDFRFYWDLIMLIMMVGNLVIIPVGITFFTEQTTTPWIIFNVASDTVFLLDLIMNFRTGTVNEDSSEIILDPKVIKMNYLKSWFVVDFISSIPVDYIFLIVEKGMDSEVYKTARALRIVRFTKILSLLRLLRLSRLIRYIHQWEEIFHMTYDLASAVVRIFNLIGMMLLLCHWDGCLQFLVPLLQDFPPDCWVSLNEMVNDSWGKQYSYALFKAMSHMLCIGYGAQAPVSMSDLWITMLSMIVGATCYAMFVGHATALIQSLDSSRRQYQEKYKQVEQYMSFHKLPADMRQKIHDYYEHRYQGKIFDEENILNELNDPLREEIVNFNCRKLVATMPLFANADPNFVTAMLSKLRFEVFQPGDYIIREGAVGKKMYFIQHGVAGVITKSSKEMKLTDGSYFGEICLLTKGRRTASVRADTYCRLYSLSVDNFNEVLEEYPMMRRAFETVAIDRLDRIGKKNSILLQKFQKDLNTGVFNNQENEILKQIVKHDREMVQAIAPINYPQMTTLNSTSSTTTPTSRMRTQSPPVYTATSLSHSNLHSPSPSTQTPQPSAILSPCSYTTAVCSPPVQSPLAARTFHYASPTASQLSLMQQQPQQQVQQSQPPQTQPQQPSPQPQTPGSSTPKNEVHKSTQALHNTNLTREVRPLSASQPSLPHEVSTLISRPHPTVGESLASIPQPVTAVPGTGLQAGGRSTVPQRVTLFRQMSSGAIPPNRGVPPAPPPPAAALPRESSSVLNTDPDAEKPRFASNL
Nature of the data set: Inhibition of RFP-fused human HCN1 transfected in HEK-293T cells at 100 uM at holding potential of -110 mV under UV light exposure by whole cell patch clamp electrophysiology. Type of data set: cell-based. The method in brief: (§3)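 RFP-hHCN1 transiently expressed in HEK293T; whole-cell patch clamp at room temperature, 5 kHz sampling, 1 kHz filter. Steps to -110 mV (1.8 s) and +5 mV (0.5 s) every 5.5 s from -20 mV holding. Compound added to extracellular solution by perfusion, either in the dark, pre-illuminated (395 nm 0.5 mW/mm2, or 440 nm 1 mW/mm2 for 1 min) or illuminated during perfusion. Fractional block = current reduction/control current; mean ± SEM.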

For data set [12], the target named is T1, Potassium/sodium hyperpolarization-activated cyclic nucleotide-gated channel 1 (Homo sapiens). Nature of the data set: Inhibition of RFP-fused human HCN1 transfected in HEK-293T cells at 100 uM at holding potential of -110 mV under dark condition by whole cell patch clamp electrophysiology. Type of data set: cell-based. The gist of the method: as §3
A short description of data set [13]: Stability in human plasma at 40 mM incubated upto 24 hrs by UV-HPLC analysis. Type of data set: ADME, cell-free. The following applies: 1000 µM, in the assay text read “1 mM” for “40 mM”. The gist of the method:
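A 40 mM stock was added to human plasma (10 into 390 parts) and incubated at 37 °C for 24 h, in duplicate. At time points, aliquots were quenched in 3 volumes of cold acetonitrile, centrifuged at 4 °C for 10 min, filtered and analysed by HPLC-UV (C18, TFA water/acetonitrile gradient, detection at 280 nm).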

In data set [14] the target is T1, Potassium/sodium hyperpolarization-activated cyclic nucleotide-gated channel 1 (Homo sapiens). Nature of the data set: Inhibition of RFP-fused human HCN1 transfected in HEK-293T cells at 30 uM at holding potential of -110 mV pre-exposed with 0.5 mW/mm2 of UV light irradiation at 395 nm by whole cell patch clamp electrophysiology relative to IVA. Format: cell-based. The gist of the method:
as §3

Data set [15] shares this target. Nature of the data set: Inhibition of RFP-fused human HCN1 transfected in HEK-293T cells at 30 uM at holding potential of -110 mV pre-exposed with 0.5 mW/mm2 of UV light irradiation at 395 nm by whole cell patch clamp electrophysiology. Format: cell-based. The gist of the method: as §3
The target is the same in data set [16]. Nature of the data set: Inhibition of RFP-fused human HCN1 transfected in HEK-293T cells at 100 uM at holding potential of -110 mV with 1 mW/mm2 of blue light irradiation exposure at 440 nm by whole cell patch clamp electrophysiology relative to IVA. Format: cell-based. The gist of the method:
as §3

For data set [17] the target is unchanged. Nature of the data set: Inhibition of RFP-fused human HCN1 transfected in HEK-293T cells at 30 uM at holding potential of -110 mV with 0.5 mW/mm2 of UV light irradiation exposure at 395 nm by whole cell patch clamp electrophysiology relative to IVA. Type of data set: cell-based. The method in brief: as §3
For data set [18], the system named is Neuron. Nature of the data set: Inhibition of HCN in mouse brain neuron assessed as reduction of hyperpolarization-activated current (Ih) at 30 to 100 uM at holding potential of -70 to -120 mV with UV light irradiation at 365 nm by whole cell patch clamp electrophysiology. Type of data set: tissue-based. As to conditions: dose 30-100 µM. The gist of the method:
as §1

Data set [19] concerns the target T1, Potassium/sodium hyperpolarization-activated cyclic nucleotide-gated channel 1 (Homo sapiens). Nature of the data set: Inhibition of RFP-fused human HCN1 transfected in HEK-293T cells at 30 uM at holding potential of -110 mV with 1 mW/mm2 of blue light irradiation exposure at 440 nm by whole cell patch clamp electrophysiology relative to IVA. Format: cell-based. The method in brief:
as §3

The target is the same in data set [20]. Nature of the data set: Inhibition of RFP-fused human HCN1 transfected in HEK-293T cells at 100 uM at holding potential of -110 mV pre-exposed with 1 mW/mm2 of blue light irradiation at 440 nm by whole cell patch clamp electrophysiology relative to IVA. Format: cell-based. The method in brief:
as §3

Data set [21] shares this target. Nature of the data set: Inhibition of RFP-fused human HCN1 transfected in HEK-293T cells at 30 uM at holding potential of -110 mV with 0.5 mW/mm2 of UV light irradiation exposure at 395 nm by whole cell patch clamp electrophysiology. Type of data set: cell-based. The method in brief:
as §3

Take `COc1cc2c(cc1OC)CC(=O)N(CCCN(C)C[C@H]1Cc3cc(OC)c(OC)cc31)CC2`: in the data set with Neuron [1], the inhibition result was “Active”.
In the case of `COc1cc2c(cc1OC)CC(=O)N(CCC[N+](C)(Cc1ccc3ccc(O)c(Br)c3n1)C[C@H]1Cc3cc(OC)c(OC)cc31)CC2.CS(=O)(=O)[O-]` (stereo not given in full), the “inhibition (INH)” value is 51% in data set [2] and 49% in data set [6]. Moreover, the Activity was 0.051 in data set [3], 0.091 in [5], 0.041 in [8] and “Non-Toxic” with HEK-293T. The Drug uptake entry in [4] and in [9] was “Active” each time. The molecule further came in with a solubility in data set [7] of 550 µM.
`OCc1ccc2ccc(O)c(Br)c2n1`: the inhibition entry (with Neuron [10]; in data set [11]; in data set [12]) was “inactive” throughout. Moreover, the Activity entry in the data set with HEK-293T is on record as “Non-Toxic”.
With `COc1cc2c(cc1OC)CC(=O)N(CCC[N+](C)(Cc1ccc3ccc(O)c(Br)c3n1)C[C@H]1Cc3cc(OC)c(OC)cc31)CC2.[OH-]` (stereo not given in full), the Stability entry in [13] is on record as “Stable”. Further, the figures for the “inhibition (INH)” value in data set [2] and in data set [6] were 49% and 51%, respectively. The figures for the Activity in [3], in [5] and in data set [8] were 0.062, 0.073 and 0.034, respectively. Moreover, the concentration in solution in data set [7] (solubility) was 430 µM.
As for `COc1cc2c(cc1OC)CC(=O)N(CCC[N+](C)(Cc1ccc3ccc(O)c(Br)c3n1)C[C@H]1Cc3cc(OC)c(OC)cc31)CC2` (stereo not given in full), the inhibition stood at 95% in data set [14]; 85% in data set [16]; 85% in data set [17]; 65% in data set [19]; 85% in data set [20]. In addition, the inhibition result (in data set [15]; in the data set with Neuron [18]; in [21]) was “Active” throughout. Moreover, the inhibition result in data set [12] is “inactive”.
